For assay [1], the system named is MCF7. Briefly: Antiproliferative activity against human MCF7 cells. The class given is functional, cell-based. The gist of the method:
(§1)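 Cell growth inhibition with values in µM, reported as mean ± standard deviation from at least two separate experiments, each run in triplicate.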

A further assay deals with SK-BR-3. Briefly: Antiproliferative activity against human SKBR3 cells. The class given is functional, cell-based. In a few lines:
as §1

The next assay deals with SKBr3 (Homo sapiens). Put plainly: Antiproliferative activity against human SKBr3 cells.
Assay [2] concerns the target T1, Heat shock protein HSP90 (Homo sapiens, UniProt P07900+P08238). Briefly: Inhibition of Hsp90 (unknown origin). The class given is protein assay.
Assay [3] concerns MCF7. Briefly: Effect on Hsp90 level in human MCF7 cells after 24 hrs by Western blot analysis. The class given is functional, cell-based. In general terms: Immunoblotting shows a protein as a band on a membrane.
The target of assay [4] is T1, Heat shock protein HSP90. Put plainly: Inhibition of Hsp90 in human MCF7 cells assessed as Akt degradation after 24 hrs by Western blot analysis. The class given is cell-based. In a few lines: (§2)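 MCF-7 cells treated across a range of concentrations (in µM). Cell lysates were analysed by western blot for the Hsp90-dependent client proteins Her2, Raf and Akt. Geldanamycin (500 nM) served as positive control and DMSO as negative control.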

Assay [5] addresses T1, Heat shock protein HSP90. Briefly: Inhibition of Hsp90 in human MCF7 cells assessed as Raf degradation after 24 hrs by Western blot analysis. The class given is cell-based. The gist of the method:
as §2

The target of assay [6] is T1, Heat shock protein HSP90. Briefly: Inhibition of Hsp90 in human MCF7 cells assessed as Her2 degradation after 24 hrs by Western blot analysis. The class given is cell-based. The gist of the method: as §2

We go through 29 compounds from ChEMBL document CHEMBL2321658 (ACS Med Chem Lett, 2013).

Each structure is given as a SMILES string. Calls of active or inactive are those of the source. The calls are words filed in the database; no cut-off is given here.

A word on the IC50: it is the concentration that gives 50% inhibition. Consider `C#CCOc1ccc(C(=O)Nc2cc3ccc(OC4CCN(C)CC4)c(C)c3oc2=O)cc1CC=C(C)C`, for which the results for the IC50 with MCF7 [1] and in the assay with SK-BR-3 were 1120 nM and 1400 nM, respectively.
With `COc1ccc(C(=O)Nc2cc3ccc(OC4CCN(C)CC4)c(C)c3oc2=O)cc1-c1cccc(OC(C)=O)c1`, the IC50 with MCF7 [1] is 360 nM; in the assay on SK-BR-3 it was 290 nM.
For the compound `Cc1c(OC2CCN(C)CC2)ccc2cc(NC(=O)c3ccc(O)cc3)c(=O)oc12`, the IC50 in the assay on MCF7 [1] amounted to 1430 nM; in the assay with SK-BR-3, 840 nM.
For the compound `C=CCc1cc(C(=O)Nc2cc3ccc(OC4CCN(C)CC4)c(C)c3oc2=O)ccc1O`, the IC50 in the assay with MCF7 [1] was 2170 nM; in the assay with SK-BR-3 it was 2430 nM.
Compound `Cc1c(OC2CCN(C)CC2)ccc2cc(NC(=O)Nc3ccc(Cl)cc3)c(=O)oc12` returned an IC50 at SKBr3 (Homo sapiens) of 170 nM.
On the same count and under the same terms, under `COc1cccc(-c2cc(C(=O)Nc3cc4ccc(OC5CCN(C)CC5)c(C)c4oc3=O)ccc2OC)c1` stands 1340 nM.
Regarding `Cc1c(OC2CCN(C)CC2)ccc2cc(NC(=O)c3ccccc3)c(=O)oc12`, the results for the IC50 with MCF7 [1] and in the assay with SK-BR-3 were 11700 nM and 11500 nM, respectively.
Consider `COc1ccc(C(=O)Nc2cc3ccc(OC4CCN(C)CC4)c(C)c3oc2=O)cc1-c1cccc(O)c1`, for which the half-maximal inhibitory concentration (IC50) was 380 nM in the assay on MCF7 [1], 310 nM against Heat shock protein HSP90 [2] and 310 nM in the assay on SK-BR-3.
Regarding `COc1cccc(-c2cc(C(=O)Nc3cc4ccc(OC5CCN(C)CC5)c(C)c4oc3=O)ccc2OC(C)=O)c1`, the IC50 came to 910 nM in the assay with MCF7 [1] and 920 nM in the assay with SK-BR-3.
For the compound `CC(C)=CCc1cc(C(=O)Nc2cc3ccc(OC4CCN(C)CC4)c(C)c3oc2=O)ccc1OC1CCN(C)CC1`, the IC50 amounted to 470 nM with MCF7 [1] and 210 nM in the assay on SK-BR-3.
`COc1ccc(C(=O)Nc2cc3ccc(O[C@@H]4OC(C)(C)[C@H](OC)[C@@H](O)[C@H]4O)c(C)c3oc2=O)cc1-c1cccc(O)c1` displayed an IC50 against SKBr3 (Homo sapiens) of 2900 nM.
In the case of `CC(C)=CCc1cc(C(=O)Nc2cc3ccc(OC4CCN(C)CC4)c(C)c3oc2=O)ccc1OCCCN(C)C`, the result in the assay on MCF7 [3] was inactive. Besides, the inhibition entry at Heat shock protein HSP90 [4], at Heat shock protein HSP90 [5] and on Heat shock protein HSP90 [6] was “Dose-dependent effect” each time. The IC50 was 460 nM in the assay with MCF7 [1] and 250 nM with SK-BR-3.
`Cc1ccc(NC(=O)Nc2cc3ccc(OC4CCN(C)CC4)c(C)c3oc2=O)cc1C` registered an IC50 against SKBr3 (Homo sapiens) of 310 nM.
For the compound `COc1ccc(C(=O)Nc2cc3ccc(OC4CCN(C)CC4)c(C)c3oc2=O)cc1CC=C(C)C`, the IC50 with MCF7 [1] was 1580 nM; in the assay on SK-BR-3 it was 1410 nM.
With `Cc1c(OC2CCN(C)CC2)ccc2cc(NC(=O)c3ccc(O)c(CCC(C)C)c3)c(=O)oc12`, the IC50 in the assay with MCF7 [1] is 1250 nM; in the assay on SK-BR-3 it was 600 nM.
For `CC(C)=CCc1cc(C(=O)Nc2cc3ccc(OC4CCN(C)CC4)c(C)c3oc2=O)ccc1OCCN(C)C`, the concentration for half-maximal inhibition (IC50) amounted to 720 nM in the assay with MCF7 [1] and 330 nM in the assay on SK-BR-3.
As to `COc1cccc(-c2cc(C(=O)Nc3cc4ccc(O[C@@H]5OC(C)(C)[C@H](OC)[C@@H](O)[C@H]5O)c(OC)c4oc3=O)ccc2OC)c1`, at SKBr3 (Homo sapiens), the IC50 came out at 13900 nM.
As to `Cc1c(OC2CCN(C)CC2)ccc2cc(NC(=O)c3ccc4c(c3)CCC(C)(C)O4)c(=O)oc12`, the IC50 is 5010 nM in the assay on MCF7 [1] and 3460 nM with SK-BR-3.
On SKBr3 (Homo sapiens), `COc1cccc(-c2cc(C(=O)Nc3cc4ccc(O[C@@H]5OC(C)(C)[C@H](OC)[C@@H](O)[C@H]5O)c(C)c4oc3=O)ccc2OC)c1` showed an IC50 of 7500 nM.
Still for that read-out and setting: under `Cc1ccc(NC(=O)Nc2cc3ccc(OC4CCN(C)CC4)c(C)c3oc2=O)cc1` stands 270 nM.
Turning to `Cc1c(OC2CCN(C)CC2)ccc2cc(NC(=O)c3ccc(O)c(Cl)c3)c(=O)oc12`, the half-inhibitory concentration (IC50) was 1480 nM in the assay with MCF7 [1] and 2300 nM in the assay on SK-BR-3.
Take `CC(C)=CCc1cccc(C(=O)Nc2cc3ccc(OC4CCN(C)CC4)c(C)c3oc2=O)c1`: the results for the IC50 with MCF7 [1] and in the assay on SK-BR-3 were 2100 nM and 1680 nM, respectively.
In the case of `CC(=O)Oc1ccc(C(=O)Nc2cc3ccc(OC4CCN(C)CC4)c(C)c3oc2=O)cc1Cl`, the IC50 in the assay with MCF7 [1] turned out to be 1610 nM; with SK-BR-3, 3500 nM.
In the case of `CCCCOc1ccc(C(=O)Nc2cc3ccc(OC4CCN(C)CC4)c(C)c3oc2=O)cc1CC=C(C)C`, the values for the IC50 in the assay on MCF7 [1] and in the assay with SK-BR-3 were 1440 nM and 1400 nM, respectively.
In the case of `C=CCc1cc(C(=O)Nc2cc3ccc(OC4CCN(C)CC4)c(C)c3oc2=O)ccc1OC(C)=O`, the IC50 in the assay on MCF7 [1] came to 2000 nM; with SK-BR-3 it was 2260 nM.
`Cc1c(OCCC2CCCCN2)ccc2cc(NC(=O)Nc3ccc(Cl)cc3)c(=O)oc12` (centres undefined): the IC50 on SKBr3 (Homo sapiens) turned out to be 210 nM.
For `COc1cccc(-c2cc(C(=O)Nc3cc4ccc(OC5CCN(C)CC5)c(C)c4oc3=O)ccc2O)c1`, the IC50 with MCF7 [1] was 810 nM; in the assay on SK-BR-3, 860 nM.
On to `CC(=O)Oc1ccc(C(=O)Nc2cc3ccc(OC4CCN(C)CC4)c(C)c3oc2=O)cc1`, for which the IC50 stood at 1620 nM with MCF7 [1] and 1670 nM in the assay on SK-BR-3.
At SKBr3 (Homo sapiens), `CO[C@@H]1[C@@H](O)[C@@H](O)[C@H](Oc2ccc3cc(NC(=O)c4ccc(O)c(CC=C(C)C)c4)c(=O)oc3c2C)OC1(C)C` showed an IC50 of 10900 nM. This lies in the double-digit micromolar range.
